Reference: ChEMBL document CHEMBL1926569, “Novel (E)-1-(4-methyl-2-(alkylamino)thiazol-5-yl)-3-arylprop-2-en-1-ones as potent antimicrobial agents” (2011)
Converted amounts (≈) assume the structure as drawn.

Legend:
Staphylococcus aureus [1] = test: Antibacterial activity against Staphylococcus aureus ATCC 6538 after 24 hrs by microdilution method; assay type: functional; settings: ATCC 6538, 24 h
Outline: (§1)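 Broth microdilution in 96-well plates. Bacterial suspensions were adjusted in sterile saline to 1.0 × 10⁵ CFU/ml, prepared daily and kept at 4 °C. Compound was added to LB broth with 1.0 × 10⁴ CFU per well and shaken at 160 rpm for 24 h at […] (so in the source). MIC is the lowest concentration with no visible growth under a binocular microscope. OD655 was also read. Duplicate, repeated three times.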

Bacillus cereus [2] = test: Antibacterial activity against clinical isolate of Bacillus cereus after 24 hrs by microdilution method; assay type: functional; outline: as §1
Micrococcus flavus [3] = test: Antibacterial activity against Micrococcus flavus ATCC 10240 after 24 hrs by microdilution method; assay type: functional; settings: ATCC 10240, 24 h; outline: as §1
Listeria monocytogenes [4] = test: Antibacterial activity against Listeria monocytogenes NCTC 7973 after 24 hrs by microdilution method; assay type: functional; settings: NCTC 7973, 24 h; outline: as §1
Pseudomonas aeruginosa [5] = test: Antibacterial activity against Pseudomonas aeruginosa ATCC 27853 after 24 hrs by microdilution method; assay type: functional; settings: ATCC 27853, 24 h; outline: as §1
Salmonella typhimurium [6] = test: Antibacterial activity against Salmonella Typhimurium ATCC 13311 after 24 hrs by microdilution method; assay type: functional, Salmonella enterica subsp. enterica serovar Typhimurium; settings: Salmonella enterica, ATCC 13311, 24 h; outline: as §1
Escherichia coli [7] = test: Antibacterial activity against Escherichia coli ATCC 35210 after 24 hrs by microdilution method; assay type: functional; settings: ATCC 35210, 24 h; outline: as §1
Enterococcus faecalis [8] = test: Antibacterial activity against Enterococcus faecalis isolated from human after 24 hrs by microdilution method; assay type: functional; outline: as §1
Staphylococcus aureus [9] = test: Antibacterial activity against Staphylococcus aureus ATCC 6538 incubated for 24 hrs followed by serial sub-cultivation for 24 hrs by microdilution method; assay type: functional; settings: ATCC 6538, 24 h
Outline: (§2)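 MBC: after the 24 h LB broth microdilution (1.0 × 10⁴ CFU per well, 160 rpm), wells were serially sub-cultured into fresh broth plates and incubated a further 24 h. MBC is the lowest concentration with no visible growth, taken as 99.5% killing of the original inoculum. Duplicate, repeated three times.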

Bacillus cereus [10] = test: Antibacterial activity against clinical isolate of Bacillus cereus incubated for 24 hrs followed by serial sub-cultivation for 24 hrs by microdilution; assay type: functional; outline: as §2
Micrococcus flavus [11] = test: Antibacterial activity against Micrococcus flavus ATCC 10240 incubated for 24 hrs followed by serial sub-cultivation for 24 hrs by microdilution; assay type: functional; settings: ATCC 10240, 24 h; outline: as §2
Listeria monocytogenes [12] = test: Antibacterial activity against Listeria monocytogenes NCTC 7973 incubated for 24 hrs followed by serial sub-cultivation for 24 hrs by microdilution; assay type: functional; settings: NCTC 7973, 24 h; outline: as §2
Pseudomonas aeruginosa [13] = test: Antibacterial activity against Pseudomonas aeruginosa ATCC 27853 incubated for 24 hrs followed by serial sub-cultivation for 24 hrs by microdilution; assay type: functional; settings: ATCC 27853, 24 h; outline: as §2
Salmonella typhimurium [14] = test: Antibacterial activity against Salmonella Typhimurium ATCC 13311 incubated for 24 hrs followed by serial sub-cultivation for 24 hrs by microdilution; assay type: functional, Salmonella enterica subsp. enterica serovar Typhimurium; settings: Salmonella enterica, ATCC 13311, 24 h; outline: as §2
Escherichia coli [15] = test: Antibacterial activity against Escherichia coli ATCC 35210 incubated for 24 hrs followed by serial sub-cultivation for 24 hrs by microdilution; assay type: functional; settings: ATCC 35210, 24 h; outline: as §2
Enterococcus faecalis [16] = test: Antibacterial activity against Enterococcus faecalis isolated from human incubated for 24 hrs followed by serial sub-cultivation for 24 hrs by microdilution; assay type: functional; outline: as §2
Aspergillus ochraceus [17] = test: Antifungal activity against Aspergillus ochraceus ATCC 12066 after 72 hrs by serial dilution technique; assay type: functional; settings: ATCC 12066, 72 h
Outline: (§3)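 Modified microdilution in 96-well plates. Fungi were kept on malt agar at 4 °C. Spores were washed off in sterile 0.85% saline with 0.1% Tween 80. Compounds were dissolved at 1 mg/ml in 5% DMSO with 0.1% Tween 80 and added to malt broth with inoculum. Plates were shaken at 160 rpm for 72 h at 28 °C. Duplicate, repeated three times.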

Aspergillus niger [18] = test: Antifungal activity against Aspergillus niger ATCC 6275 after 72 hrs by serial dilution technique; assay type: functional; settings: ATCC 6275, 72 h; outline: as §3
Aspergillus flavus [19] = test: Antifungal activity against Aspergillus flavus ATCC 9643 after 72 hrs by serial dilution technique; assay type: functional; settings: ATCC 9643, 72 h; outline: as §3
Talaromyces funiculosus [20] = test: Antifungal activity against Penicillium funiculosum ATCC 36839 after 72 hrs by serial dilution technique; assay type: functional; settings: ATCC 36839, 72 h; outline: as §3
Penicillium ochrochloron [21] = test: Antifungal activity against Penicillium ochrochloron ATCC 9112 after 72 hrs by serial dilution technique; assay type: functional; settings: ATCC 9112, 72 h; outline: as §3
Trichoderma viride [22] = test: Antifungal activity against Trichoderma viride IAM 5061 after 72 hrs by serial dilution technique; assay type: functional; settings: IAM 5061, 72 h; outline: as §3
Candida albicans [23] = test: Antifungal activity against Candida albicans isolated from human after 72 hrs by serial dilution technique; assay type: functional; outline: as §3
Aspergillus ochraceus [24] = test: Antifungal activity against Aspergillus ochraceus ATCC 12066 incubated for 72 hrs followed by serial sub-cultivation for 72 hrs by serial dilution technique; assay type: functional; settings: ATCC 12066, 72 h
Outline: (§4)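 MFC: material from 72 h malt broth microdilution wells was serially sub-cultured into fresh broth plates and incubated a further 72 h at 28 °C. Fungicidal concentration is taken from growth after sub-culture. Duplicate, repeated three times.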

Aspergillus fumigatus [25] = test: Antifungal activity against Aspergillus fumigatus isolated from human incubated for 72 hrs followed by serial sub-cultivation for 72 hrs by serial dilution technique; assay type: functional; outline: as §4
Aspergillus niger [26] = test: Antifungal activity against Aspergillus niger ATCC 6275 incubated for 72 hrs followed by serial sub-cultivation for 72 hrs by serial dilution technique; assay type: functional; settings: ATCC 6275, 72 h; outline: as §4
Aspergillus flavus [27] = test: Antifungal activity against Aspergillus flavus ATCC 9643 incubated for 72 hrs followed by serial sub-cultivation for 72 hrs by serial dilution technique; assay type: functional; settings: ATCC 9643, 72 h; outline: as §4
Talaromyces funiculosus [28] = test: Antifungal activity against Penicillium funiculosum ATCC 36839 incubated for 72 hrs followed by serial sub-cultivation for 72 hrs by serial dilution technique; assay type: functional; settings: ATCC 36839, 72 h; outline: as §4
Penicillium ochrochloron [29] = test: Antifungal activity against Penicillium ochrochloron ATCC 9112 incubated for 72 hrs followed by serial sub-cultivation for 72 hrs by serial dilution technique; assay type: functional; settings: ATCC 9112, 72 h; outline: as §4
Trichoderma viride [30] = test: Antifungal activity against Trichoderma viride IAM 5061 incubated for 72 hrs followed by serial sub-cultivation for 72 hrs by serial dilution technique; assay type: functional; settings: IAM 5061, 72 h; outline: as §4
Candida albicans [31] = test: Antifungal activity against Candida albicans isolated from human incubated for 72 hrs followed by serial sub-cultivation for 72 hrs by serial dilution technique; assay type: functional; outline: as §4
Pseudomonas aeruginosa [32] = test: Ratio of ampicillin MIC to compound MIC for Pseudomonas aeruginosa ATCC 27853; assay type: functional
Aspergillus ochraceus [33] = test: Ratio of bifonazole to compound for Aspergillus ochraceus ATCC 12066; assay type: functional
Aspergillus niger [34] = test: Ratio of bifonazole to compound for Aspergillus niger ATCC 6275; assay type: functional
Talaromyces funiculosus [35] = test: Ratio of bifonazole to compound for Penicillium funiculosum ATCC 36839; assay type: functional
Penicillium ochrochloron [36] = test: Ratio of bifonazole to compound for Penicillium ochrochloron ATCC 9112; assay type: functional
Trichoderma viride [37] = test: Ratio of bifonazole to compound for Trichoderma viride IAM 5061; assay type: functional
Candida albicans [38] = test: Ratio of bifonazole to compound for Candida albicans isolated from human; assay type: functional
Aspergillus ochraceus [39] = test: Ratio of ketoconazole to compound for Aspergillus ochraceus ATCC 12066; assay type: functional
Aspergillus fumigatus [40] = test: Ratio of ketoconazole to compound for Aspergillus fumigatus isolated from human; assay type: functional
Penicillium ochrochloron [41] = test: Ratio of ketoconazole to compound for Penicillium ochrochloron ATCC 9112; assay type: functional
Candida albicans [42] = test: Ratio of ketoconazole to compound for Candida albicans isolated from human; assay type: functional
Aspergillus ochraceus [43] = test: Antifungal activity against Aspergillus ochraceus after 72 hrs by serial dilution technique

MIC (Staphylococcus aureus [1]): 90 µM (≈ 25.8 µg/mL)
MIC (Bacillus cereus [2]): 35 µM (≈ 10 µg/mL)
MIC (Micrococcus flavus [3]): 70 µM (≈ 20 µg/mL)
MIC (Listeria monocytogenes [4]): 90 µM (≈ 25.8 µg/mL)
MIC (Pseudomonas aeruginosa [5]): 70 µM (≈ 20 µg/mL)
MIC (Salmonella typhimurium [6]): 70 µM (≈ 20 µg/mL)
MIC (Escherichia coli [7]): 70 µM (≈ 20 µg/mL)
MIC (Enterococcus faecalis [8]): 90 µM (≈ 25.8 µg/mL)
MIC (Aspergillus ochraceus [17]): 35 µM (≈ 10 µg/mL)
MIC (Aspergillus niger [18]): 52.4 µM (≈ 15 µg/mL)
MIC (Aspergillus flavus [19]): 52.4 µM (≈ 15 µg/mL)
MIC (Talaromyces funiculosus [20]): 52.4 µM (≈ 15 µg/mL)
MIC (Penicillium ochrochloron [21]): 35 µM (≈ 10 µg/mL)
MIC (Trichoderma viride [22]): 26.2 µM (≈ 7.5 µg/mL)
MIC (Candida albicans [23]): 35 µM (≈ 10 µg/mL)
MIC (Aspergillus ochraceus [43]): 52.4 µM (≈ 15 µg/mL)
Structure (SMILES): CCCNc1nc(C)c(C(=O)/C=C/c2ccccc2)s1
MBC (Staphylococcus aureus [9]): 105 µM (≈ 30.1 µg/mL)
MBC (Bacillus cereus [10]): 70 µM (≈ 20 µg/mL)
MBC (Micrococcus flavus [11]): 105 µM (≈ 30.1 µg/mL)
MBC (Listeria monocytogenes [12]): 105 µM (≈ 30.1 µg/mL)
MBC (Pseudomonas aeruginosa [13]): 90 µM (≈ 25.8 µg/mL)
MBC (Salmonella typhimurium [14]): 90 µM (≈ 25.8 µg/mL)
MBC (Escherichia coli [15]): 88 µM (≈ 25.2 µg/mL)
MBC (Enterococcus faecalis [16]): 90 µM (≈ 25.8 µg/mL)
MFC (Aspergillus ochraceus [24]): 52.4 µM (≈ 15 µg/mL)
MFC (Aspergillus fumigatus [25]): 70 µM (≈ 20 µg/mL)
MFC (Aspergillus niger [26]): 70 µM (≈ 20 µg/mL)
MFC (Aspergillus flavus [27]): 70 µM (≈ 20 µg/mL)
MFC (Talaromyces funiculosus [28]): 70 µM (≈ 20 µg/mL)
MFC (Penicillium ochrochloron [29]): 70 µM (≈ 20 µg/mL)
MFC (Trichoderma viride [30]): 35 µM (≈ 10 µg/mL)
MFC (Candida albicans [31]): 70 µM (≈ 20 µg/mL)
Ratio (Pseudomonas aeruginosa [32]): 10
Ratio (Aspergillus ochraceus [33]): 10
Ratio (Aspergillus niger [34]): 10
Ratio (Talaromyces funiculosus [35]): 10
Ratio (Penicillium ochrochloron [36]): 10
Ratio (Trichoderma viride [37]): 10
Ratio (Candida albicans [38]): 10
Ratio (Aspergillus ochraceus [39]): 10
Ratio (Aspergillus fumigatus [40]): 10
Ratio (Penicillium ochrochloron [41]): 10
Ratio (Candida albicans [42]): 10
